These results are taken from ChEMBL document CHEMBL3351342, “Synthesis and biological evaluation of phenoxyacetic acid derivatives as novel free fatty acid receptor 1 agonists” (Bioorg Med Chem, 2015).

Data set [1] deals with T1, Free fatty acid receptor 1 (Homo sapiens, UniProt O14842). Kind of data set: Agonist activity at human FFA1 expressed in CHO cells assessed as ratio of increase in intracellular Ca2+ concentration in compound treated cells at 100 nM to vehicle-treated cells by Fluo-4 AM based fluorescence assay. The format is functional, cell-based. Summed up:
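Same Fluo-4 Ca2+ flux format in CHO cells stably expressing human FFA1. Single screening concentration of 100 nM. Activity expressed as A/B, the Ca2+ increase in compound-treated wells divided by that in vehicle-treated wells. Three independent experiments.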

For data set [2], the target named is T1, Free fatty acid receptor 1. Kind of data set: Agonist activity at human FFA1 expressed in CHO cells assessed as increase in intracellular Ca2+ concentration by Fluo-4 AM based fluorescence assay. In kind it is functional, cell-based. The method, boiled down:
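CHO cells stably expressing human FFA1 (NM_005303), 30,000 cells/well, cultured overnight at 37 °C in 5% CO2. Loaded with 2.5 µg/mL Fluo-4 AM and 2.5 mmol/L probenecid in HBSS for 90 min at 37 °C, washed, then held 10 min in HBSS with probenecid. Ca2+ rise after adding compound at various concentrations read by fluorimetry. EC50 from curve fitting, mean of three determinations.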

For data set [3], the system named is Mus musculus. Nature of the data set: Hypoglycemic effect in ICR mouse assessed as improvement in glucose intolerance at 20 mg/kg, po dosed 30 mins before oral glucose challenge by oral glucose tolerance test. The format is functional, organism-based. More on the design: dose 20 mg/kg. The method, boiled down:
(§1)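 Male ICR mice, 10 weeks old, fasted 12 h and randomized (n = 6). Single oral dose of 20 mg/kg as a suspension in 0.5% methylcellulose (1.0 mL/kg), given 30 min before an oral glucose load of 2 g/kg (20% solution). Blood glucose read by test strip at −30, 0, 15, 30, 60 and 120 min. AUC0–120 min calculated; mean ± SEM.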

Data set [4] deals with Mus musculus. Kind of data set: Hypoglycemic effect in ICR mouse assessed as reduction in glucose AUC (0 to 120 mins) at 20 mg/kg, po dosed 30 mins before oral glucose challenge by oral glucose tolerance test. In kind it is functional. Also noted: scale not given: the % may be the effect or the level left. Summed up:
as §1

The subject of data set [5] is Mus musculus. Kind of data set: Antihyperglycemic effect in type 2 diabetic C57BL/6 mouse assessed as reduction in blood glucose level at 60 mg/kg, po administered as single dose. The format is functional, organism-based. Also noted: dose 60 mg/kg. The method, boiled down:
(§2)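 Type 2 diabetes model: male C57BL/6 mice on high-fat diet (45% fat) for 4 weeks, STZ 80 mg/kg ip, then high-fat diet for another 4 weeks. Fasting glucose ≥11.1 mmol/L counted as diabetic. Mice fasted 12 h and randomized by weight and glucose (n = 6). Single oral dose of 30–100 mg/kg in 0.5% methylcellulose given 30 min before an oral glucose load of 1 g/kg. Glucose read by strip to 120 min; AUC0–120 min; mean ± SD.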

Data set [6] deals with Mus musculus. Nature of the data set: Antihyperglycemic effect in type 2 diabetic C57BL/6 mouse assessed as reduction in blood glucose level at 30 to 100 mg/kg, po. In kind it is functional, organism-based. Summed up: as §2
Data set [7] in a line: Clearance in Sprague-Dawley rat at 1 mg/kg, iv. In kind it is ADME, organism-based. More on the design: dose 1 mg/kg, route intravenous. Particulars: in vivo. Summed up: (§3)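 Fasted male SD rats (n = 3). Dosed 1 mg/kg iv (0.5 mg/mL, 2 mL/kg) or 1 mg/kg po (1 mg/mL, 1 mL/kg), both in 0.5% methylcellulose. Tail-vein blood in EDTA sampled from 5 min to 36 h. Plasma proteins precipitated with acetonitrile containing internal standard, then analysed by LC-MS/MS. Parameters derived from mean concentrations at each time point.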

Data set [8] can be described thus: Volume of distribution in Sprague-Dawley rat at 1 mg/kg, iv. More on the design: dose 1 mg/kg, route intravenous. The format is ADME, organism-based. Particulars: in vivo. The method, boiled down:
as §3

Data set [9] in a line: Half life in Sprague-Dawley rat at 1 mg/kg, iv. The format is ADME, organism-based. Also noted: dose 1 mg/kg, route intravenous. Particulars: in vivo. Summed up: as §3
Data set [10] can be described thus: Half life in Sprague-Dawley rat at 1 mg/kg, po. In kind it is ADME, organism-based. Also noted: dose 1 mg/kg, route oral. As to conditions: in vivo. Summed up:
as §3

Data set [11] can be described thus: Cmax in Sprague-Dawley rat at 1 mg/kg, po. In kind it is ADME, organism-based. Also noted: dose 1 mg/kg, route oral. Particulars: in vivo. Summed up: as §3
Data set [12] is described as follows: Tmax in Sprague-Dawley rat at 1 mg/kg, po. In kind it is ADME, organism-based. More on the design: dose 1 mg/kg, route oral. As to conditions: in vivo. Summed up:
as §3

The nature of data set [13]: AUC (0 to 8 hrs) in Sprague-Dawley rat at 1 mg/kg, po. The format is ADME, organism-based. Also noted: time < 8 hr, dose 1 mg/kg, route oral. As to conditions: plasma. The method, boiled down:
as §3

Data set [14] in a line: Oral bioavailability in Sprague-Dawley rat at 1 mg/kg. The format is ADME, organism-based. Particulars: in vivo. The method, boiled down: as §3

Structures are written as SMILES. pEC50: −log10 of the molar value. Activity calls are given as the source filed them. No cut-off for these calls is given here.

T1 sequence (O14842 whole entry): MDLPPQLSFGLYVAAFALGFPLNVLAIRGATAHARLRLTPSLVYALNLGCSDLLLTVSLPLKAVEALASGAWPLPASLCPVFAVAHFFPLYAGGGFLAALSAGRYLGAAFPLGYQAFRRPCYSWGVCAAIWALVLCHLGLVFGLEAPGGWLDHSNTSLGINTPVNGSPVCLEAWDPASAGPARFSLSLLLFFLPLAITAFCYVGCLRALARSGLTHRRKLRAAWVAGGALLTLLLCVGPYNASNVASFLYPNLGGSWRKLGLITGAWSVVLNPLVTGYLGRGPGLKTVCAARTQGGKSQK

Regarding `Cc1cc(OCCCS(C)(=O)=O)cc(C)c1-c1cccc(COc2ccc(OC(C)(C)C(=O)O)c(Cl)c2)c1`, the Ratio in [1] came to 3.04.

On to `CCC(Oc1ccc(OCc2cccc(-c3c(C)cc(OCCCS(C)(=O)=O)cc3C)c2)cc1)C(=O)O` (configuration not stated), for which, in data set [1], the Ratio turned out to be 3.04.

In the case of `Cc1cc(OCCCS(C)(=O)=O)cc(C)c1-c1cccc(COc2ccc(OCC(=O)O)c(F)c2)c1`, the Ratio in data set [1] turned out to be 6.42. In data set [2], the pEC50 was 7.21. For the same compound, the result in the data set on Mus musculus [3] and in the data set with Mus musculus [5] was Active. Further, the Activity was 31% in the data set on Mus musculus [4] and “Dose-dependent effect” in the data set with Mus musculus [6]. The compound further gave a clearance in data set [7] of 1.83 mL/min/kg. In data set [8], this compound displayed a distribution volume (Vd) of 0.26 L/kg. In addition, the half-life in data set [9] was 4.15 h; in data set [10], 3.27 h. This compound also came in with a maximum concentration (Cmax) in data set [11] of 1170 ng/mL. In data set [12], the Tmax was found to be 1 h. Further, the AUC(0-t) at 8 h in [13] came out at 5340 ng·h/mL. This compound also showed a bioavailability in [14] of 63%.

On to `Cc1cc(OCCCS(C)(=O)=O)cc(C)c1-c1cccc(COc2ccc(OC(C)C(=O)O)cc2)c1` (configuration not stated), for which the Ratio in data set [1] is 4.04. In addition, in data set [2], the pEC50 is 6.41. Moreover, the outcome in the data set on Mus musculus [3] was Active.

As for `Cc1cc(OCCCS(C)(=O)=O)cc(C)c1-c1cccc(COc2ccc(OC(C)(C)C(=O)O)cc2)c1`, the Ratio in data set [1] turned out to be 2.45.

Turning to `Cc1cc(OCCCS(C)(=O)=O)cc(C)c1-c1cccc(COc2ccc(OCC(=O)O)c(Cl)c2)c1`, in data set [1], the Ratio worked out at 6.18. For the same compound, the negative-log EC50 (pEC50) in [2] is 7.03. Further, in the data set on Mus musculus [3], the result was Active.

As for `Cc1cc(OCCCS(C)(=O)=O)cc(C)c1-c1cccc(COc2ccc3c(c2)OC[C@H]3CC(=O)O)c1`, the result in the data set on Mus musculus [3] was Active. Moreover, in the data set with Mus musculus [4], the Activity was 29.3%.

As to `CCc1cc(OCc2cccc(-c3c(C)cc(OCCCS(C)(=O)=O)cc3C)c2)ccc1OCC(=O)O`, the Ratio in data set [1] turned out to be 3.19.

With `Cc1cc(OCCCS(C)(=O)=O)cc(C)c1-c1cccc(COc2ccc(OC(C)(C)C(=O)O)c(F)c2)c1`, the Ratio in data set [1] was 3.06.

For the compound `COc1cc(OCc2cccc(-c3c(C)cc(OCCCS(C)(=O)=O)cc3C)c2)ccc1OC(C)(C)C(=O)O`, the Ratio in [1] is 1.81.

Take `COc1cc(OCc2cccc(-c3c(C)cc(OCCCS(C)(=O)=O)cc3C)c2)ccc1OCC(=O)O`: the Ratio in data set [1] worked out at 2.02.

On to `Cc1cc(OCCCS(C)(=O)=O)cc(C)c1-c1cccc(COc2ccc(OCC(=O)O)cc2)c1`, for which, in [1], the Ratio was 6.04. In data set [2], the pEC50 is 6.92. Moreover, the outcome in the data set on Mus musculus [3] was Active.

For the compound `Cc1cc(OCc2cccc(-c3c(C)cc(OCCCS(C)(=O)=O)cc3C)c2)ccc1OCC(=O)O`, the Ratio in data set [1] was 5.64. In addition, the negative-log EC50 (pEC50) in data set [2] was 6.81. Also, the result in the data set on Mus musculus [3] was Active.

With `Cc1cc(OCc2cccc(-c3c(C)cc(OCCCS(C)(=O)=O)cc3C)c2)cc(C)c1OC(C)(C)C(=O)O`, the Ratio in data set [1] turned out to be 1.6.

Regarding `CCc1cc(OCc2cccc(-c3c(C)cc(OCCCS(C)(=O)=O)cc3C)c2)ccc1OC(C)(C)C(=O)O`, the Ratio in data set [1] was determined as 1.48.
